Measurements published in ChEMBL document CHEMBL1138335, “New N-arachidonoylserotonin analogues with potential "dual" mechanism of action against pain” (J Med Chem, 2007).
The source made the active and inactive calls. No cut-off for these calls is given here.

What was measured:
[1] = target: T1, Fatty-acid amide hydrolase 1 (Rattus norvegicus, UniProt P97612); experiment: Inhibition of rat brain FAAH assessed by measuring [14C]anandamide hydrolysis after 30 mins
T1 sequence (P97612 whole entry): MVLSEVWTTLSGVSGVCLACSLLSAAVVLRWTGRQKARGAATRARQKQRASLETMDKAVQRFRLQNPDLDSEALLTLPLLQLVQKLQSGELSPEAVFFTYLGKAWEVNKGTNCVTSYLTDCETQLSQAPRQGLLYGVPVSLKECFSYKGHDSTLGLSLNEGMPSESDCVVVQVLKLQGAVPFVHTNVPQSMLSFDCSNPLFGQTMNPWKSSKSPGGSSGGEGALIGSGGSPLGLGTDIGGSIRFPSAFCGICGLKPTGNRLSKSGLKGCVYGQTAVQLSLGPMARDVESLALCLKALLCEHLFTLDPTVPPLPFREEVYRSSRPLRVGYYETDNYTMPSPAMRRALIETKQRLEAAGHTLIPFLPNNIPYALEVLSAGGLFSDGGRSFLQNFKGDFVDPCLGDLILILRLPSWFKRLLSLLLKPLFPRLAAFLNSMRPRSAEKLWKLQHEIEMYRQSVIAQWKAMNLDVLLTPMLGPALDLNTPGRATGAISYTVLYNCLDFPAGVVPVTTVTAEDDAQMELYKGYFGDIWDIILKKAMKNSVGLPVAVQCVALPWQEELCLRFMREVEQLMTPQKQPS

[2] = target: Transient receptor potential cation channel subfamily V member 1 (Homo sapiens, UniProt Q8NER1); experiment: Antagonist activity at human recombinant TRPV1 receptor expressed in HEK293 cells assessed as inhibition of capsaicin-induced intracellular calcium elevation; type: functional, cell-based
Chain of Transient receptor potential cation channel subfamily V member 1 (Q8NER1 whole entry): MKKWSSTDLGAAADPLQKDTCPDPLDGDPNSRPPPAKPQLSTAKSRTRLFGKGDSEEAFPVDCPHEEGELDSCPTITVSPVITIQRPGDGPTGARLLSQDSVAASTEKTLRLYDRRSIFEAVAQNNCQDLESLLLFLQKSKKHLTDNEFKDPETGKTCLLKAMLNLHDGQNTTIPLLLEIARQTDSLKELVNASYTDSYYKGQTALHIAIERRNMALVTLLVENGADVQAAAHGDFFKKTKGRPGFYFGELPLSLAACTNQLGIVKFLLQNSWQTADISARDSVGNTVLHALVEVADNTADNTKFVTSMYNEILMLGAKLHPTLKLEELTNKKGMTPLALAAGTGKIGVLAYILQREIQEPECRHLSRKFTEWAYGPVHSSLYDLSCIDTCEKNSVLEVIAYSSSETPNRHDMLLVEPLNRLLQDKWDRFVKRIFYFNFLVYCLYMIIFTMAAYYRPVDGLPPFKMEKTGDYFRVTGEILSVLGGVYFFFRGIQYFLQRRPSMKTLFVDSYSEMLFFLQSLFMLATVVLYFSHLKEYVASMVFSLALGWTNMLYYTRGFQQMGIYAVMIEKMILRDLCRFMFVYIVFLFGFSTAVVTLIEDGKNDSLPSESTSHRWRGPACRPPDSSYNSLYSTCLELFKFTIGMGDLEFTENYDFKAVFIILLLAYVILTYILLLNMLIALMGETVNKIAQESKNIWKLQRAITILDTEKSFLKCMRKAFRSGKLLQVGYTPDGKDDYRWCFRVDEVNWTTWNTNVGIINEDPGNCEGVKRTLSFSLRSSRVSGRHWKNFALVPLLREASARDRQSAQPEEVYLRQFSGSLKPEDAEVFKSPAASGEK
Outline: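 Stably transfected HEK293 cells grown in MEM with nonessential amino acids, 10% FCS, 0.2 mM glutamine, 37 °C. Plated on poly-L-lysine a day before. Loaded 2 h at 25 °C with 4 µM Fluo-3 AM, washed, trypsinized, resuspended in Tyrode pH 7.4.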

[3] = test system: RBL-2H3; experiment: Inhibition of anandamide uptake in RBL-2H3 cells upto 25 uM after 5 mins by anandamide membrane transport assay; type: functional, cell-based; conditions: Rattus norvegicus
[4] = test system: Mus musculus; experiment: Antinociceptive activity in ip dosed mouse assessed as inhibition of formalin-induced hyperalgesia; type: functional, organism-based
Outline: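 Mice given compound ip 15 min before 1.25% formalin into the dorsal hind paw (n = 8–10 per group). Doses were 0.3–5 or 1–10 mg/kg. Some groups also got AM251 or AM630 (3 mg/kg ip) or I-RTX (0.1–0.2 mg/kg ip) 5 min earlier. Lifting, licking, flinching and similar behaviour timed every 5 min for 60 min. IC50 estimated at 40 min post-formalin.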

[5] = target: T2, Fatty-acid amide hydrolase 1 (Rattus norvegicus) (UniProt P97612); conditions: at 50 µM
T2 sequence (whole entry): T1 sequence (P97612 whole entry)

SMILES	IC50 [1] [µM]	IC50 [2] [µM]	IC50 [4] [mg/kg]	Activity [3]	inhibition [5] [%]
CC(C)(C)c1ccc(CNC(=O)NCCc2c[nH]c3ccc(O)cc23)cc1	50	3.8			
O=C(CCCCC1CCSS1)NCCc1c[nH]c2ccc(O)cc12 (racemic)	> 50	> 10			
O=C(NCCc1c[nH]c2ccc(O)cc12)Oc1ccc2ccccc2c1	10	> 10		inactive	
CCCCC/C=C\C/C=C\C/C=C\C/C=C\CCCC(=O)NCCc1c[nH]c2ccc(O)cc12	8	0.27	0.5		
O=C(NCCc1c[nH]c2ccc(O)cc12)Oc1cccc(C(F)(F)F)c1	2.2	> 10			
O=C(NCCc1c[nH]c2ccc(O)cc12)Oc1ccc(I)cc1	5	> 10			
CC(C)(C)c1cccc(OC(=O)NCCc2c[nH]c3ccc(O)cc23)c1	3.7	> 10			
C=C(C)[C@]12C[C@@H](C)[C@@]34O[C@](Cc5ccccc5)(O[C@@H]1[C@@H]3C=C(COC(=O)Cc1cc(I)c(O)c(OC)c1)C[C@]1(O)C(=O)C(C)=C[C@@H]41)O2					< 10
O=C(NCCc1c[nH]c2ccc(O)cc12)Oc1cccc(Cl)c1	1.9	> 10			
CCCCC/C=C\C/C=C\CCCCCCCC(=O)NCCc1c[nH]c2ccc(O)cc12	30	1.82			
O=C(NCCc1c[nH]c2ccc(O)cc12)Oc1ccc(C(F)(F)F)cc1	6.4	> 10			
CCCCCc1cccc(NC(=O)NCCc2c[nH]c3ccc(O)cc23)c1	> 50	2.63			
CCCCCCCCCCC(=O)NCCc1c[nH]c2ccc(O)cc12	> 50	0.76			
O=C(NCCc1c[nH]c2ccc(O)cc12)Oc1ccc(Cl)cc1	6.8	> 10			
CCCCCCCCCCCC(=O)NCCc1c[nH]c2ccc(O)cc12	> 50	0.74			
CC(C)(C)c1ccc(OC(=O)NCCc2c[nH]c3ccc(O)cc23)cc1	> 10	5.25			

The next lines start with results.

IC50 [1] [µM]	IC50 [2] [µM]	IC50 [4] [mg/kg]	SMILES	Activity [3]	inhibition [5] [%]
1.17	> 10		O=C(NCCc1c[nH]c2ccc(O)cc12)Oc1ccc(OCc2ccccc2)cc1	inactive	
10	0.47		CC/C=C\C/C=C\C/C=C\CCCCCCCC(=O)NCCc1c[nH]c2ccc(O)cc12		
> 50	2.57		CCCCCCCC/C=C\CCCCCCCC(=O)NCCc1c[nH]c2ccc(O)cc12		
34	2.13		O=C(CCCCCCCc1ccccc1)NCCc1c[nH]c2ccc(O)cc12		
1.8	> 10		O=C(NCCc1c[nH]c2ccc(O)cc12)Oc1cccc(I)c1		
> 50	> 10		O=C(NCCc1ccc(Oc2ccccc2)cc1)NCCc1c[nH]c2ccc(O)cc12		
> 50	> 10		O=C(NCCc1ccc(Cl)cc1)NCCc1c[nH]c2ccc(O)cc12		
> 50	> 10		CCCCC/C=C\C/C=C\CCCCCCCCOC(=O)NCCc1c[nH]c2ccc(O)cc12		
0.5	> 10	4	O=C(NCCc1c[nH]c2ccc(O)cc12)Oc1cccc(-c2ccccc2)c1	inactive	
3.6	2.4		CCCCCc1cccc(OC(=O)NCCc2c[nH]c3ccc(O)cc23)c1	inactive	
30	0.68		O=C(CCCCCCCCc1ccccc1)NCCc1c[nH]c2ccc(O)cc12		
> 50	> 10		O=C(NCCc1ccc(-c2ccccc2)cc1)NCCc1c[nH]c2ccc(O)cc12		
> 50	0.24		CCCCCc1cccc(CC(=O)NCCc2c[nH]c3ccc(O)cc23)c1		
50	> 10		CCCCCc1ccc2ccc(CCCC(=O)NCCc3c[nH]c4ccc(O)cc34)cc2c1		
50	> 10		CCCCCc1cccc(-c2cccc(CCCC(=O)NCCc3c[nH]c4ccc(O)cc34)c2)c1		
> 50	> 10		CC/C=C\C/C=C\C/C=C\CCCCCCCCOC(=O)NCCc1c[nH]c2ccc(O)cc12		
> 50	9.12		O=C(CCCCCCc1ccccc1)NCCc1c[nH]c2ccc(O)cc12		
> 50	0.43	5	O=C(Cc1cccc(-c2ccccc2)c1)NCCc1c[nH]c2ccc(O)cc12		
10	0.95		CCCCC/C=C\C/C=C\C/C=C\CCCCC(=O)NCCc1c[nH]c2ccc(O)cc12		
> 50	2.82		CCCCC/C=C\C/C=C\C/C=C\C/C=C\CCCCOC(=O)NCCc1c[nH]c2ccc(O)cc12		
> 50	0.72		O=C(NCCc1c[nH]c2ccc(O)cc12)Nc1cccc(-c2ccccc2)c1		
> 50	> 10		CCCCC/C=C\C/C=C\C/C=C\CCCCCOC(=O)NCCc1c[nH]c2ccc(O)cc12		
> 50	> 10		O=C(NCCc1ccccc1)NCCc1c[nH]c2ccc(O)cc12		
